pEC50: −log10 of the molar value. Active and inactive are the calls of the source. The calls are words filed in the database; no cut-off is given here.
What was measured:
[1] = Cytotoxicity against human Huh-H1 cells; assay type: cell-based
[2] = tested on: Vesicular stomatitis virus; assay: Antiviral activity against Vesicular stomatitis virus pseudoparticle expressing glycoprotein assessed as inhibition of pseudoparticles entry into human Huh-H1 cells after 2 days by luciferase reporter gene assay; assay type: functional, organism-based
[3] = Selectivity index, ratio of CC50 for human HuH7 cells to EC50 for cell culture derived HCV; set-up: species or system Huh-7
Procedure, shortened: (§1)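 Naïve Huh-7 cells in 384-well plates were given serially diluted compound, then infected with cell culture-derived HCV (HCVcc) at MOI 1. Live cells were analysed 72 h post-infection. EC50 came from 10-point dose-response in duplicate with quadruplicate measurements, or 5-point in duplicate for one series. CC50 came from automated per-well cell counts. SI = CC50/EC50.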

Hepatitis C virus [4] = assay: Antiviral activity against HCV genotype-1 pseudoparticle expressing envelope protein E1 and E2 assessed as inhibition of pseudoparticles entry into human Huh-H1 cells after 2 days by luciferase reporter gene assay; assay type: functional, organism-based, Hepacivirus hominis; details: genotype 1, Huh-H1, 48 h
Hepatitis C virus [5] = assay: Antiviral activity against cell culture derived HCV infected in human HuH7 cells assessed as inhibition of viral replication after 72 hrs; assay type: functional, organism-based, Hepacivirus hominis; details: Huh-7, 72 h; procedure, shortened: as §1
[6] = Cytotoxicity against human HuH7 cells; assay type: cell-based, Huh-7; procedure, shortened: as §1

| Structure (SMILES) | CC50 [1] [nM] | inhibition [2] | Ratio CC50/EC50 [3] | pEC50 (Hepatitis C virus [4]) | pEC50 (Hepatitis C virus [5]) | CC50 [6] [nM] |
| --- | --- | --- | --- | --- | --- | --- |
| CCCCCNc1nc(Nc2ccc([N+](=O)[O-])cc2)nc(OCC(F)(F)F)n1 | > 25000 | inactive | – | – | – | – |
| CN1CCN(CCNCc2cn(-c3ccc(F)cc3F)nc2-c2ccc(Cl)cc2)CC1 | 9100 | inactive | 50 | 5.72 | 6.42 | 19000 |
| COc1ccc(-n2cc(CNCCN3CCN(C)CC3)c(-c3ccccc3C)n2)cc1 | – | – | >7.1 | – | 5.55 | > 20000 |
| CN1CCN(CCNCc2cn(-c3ccc(F)cc3F)nc2-c2ccc(N(C)C)cc2)CC1 | – | – | >15 | – | 5.89 | > 20000 |
| CN1CCN(CCNCc2cn(-c3ccc(C(F)(F)F)cc3)nc2-c2ccc(Cl)cc2)CC1 | – | – | 8.4 | – | 6.44 | 3000 |
| Cc1ccccc1-c1nn(-c2cccc(Cl)c2)cc1CNCCN1CCN(C)CC1 | – | – | 16 | – | 6.00 | 16000 |
| Cc1ccccc1-c1nn(-c2ccc(Br)cc2)cc1CNCCN1CCN(C)CC1 | – | – | 8 | – | 5.92 | 9600 |
| Cc1ccccc1-c1nn(-c2cc(F)ccc2F)cc1CNCCN1CCN(C)CC1 | – | – | >8 | – | 5.60 | > 20000 |
| CN1CCN(CCNCc2cn(-c3ccc(F)cc3F)nc2-c2ccc(C(F)(F)F)cc2)CC1 | – | – | 37 | – | 6.27 | 20000 |
| CN1CCN(CCNCc2cn(-c3ccc(F)cc3F)nc2Cc2ccccc2)CC1 | – | – | >1.3 | – | 4.80 | > 20000 |
| CN1CCN(CCNCc2cn(-c3ccc([N+](=O)[O-])cc3)nc2-c2ccc(OC(F)(F)F)cc2)CC1 | – | – | 11 | – | 6.40 | 4400 |
| Cc1ccccc1-c1nn(-c2ccc(F)c(F)c2)cc1CNCCN1CCN(C)CC1 | – | – | >7.7 | – | 5.59 | > 20000 |
| CCCN1CCC(CNCc2cn(-c3ccc([N+](=O)[O-])cc3)nc2-c2ccc(OC(F)(F)F)cc2)CC1 | – | – | 30 | – | 6.22 | 18000 |
| Cc1ccccc1-c1nn(-c2ccc(C(F)(F)F)cc2)cc1CNCCN1CCN(C)CC1 | – | – | 24 | – | 6.34 | 11000 |
| COC(=O)c1ccc(-c2nn(-c3ccc(F)cc3F)cc2CNCCN2CCN(C)CC2)cc1 | – | – | >5.3 | – | 5.42 | > 20000 |
| Cc1ccccc1-c1nn(-c2ccc(F)cc2F)cc1CNCCCN(C)C | > 25000 | inactive | >3 | 5.21 | 5.17 | > 20000 |
| Cc1ccc(-n2cc(CNCCN3CCN(C)CC3)c(-c3ccccc3C)n2)c(C)c1 | – | – | >8.3 | – | 5.62 | > 20000 |
| CCCN1CCC(CNCc2cn(-c3ccc(C(F)(F)F)cc3)nc2-c2ccc(OC(F)(F)F)cc2)CC1 | – | – | 5.3 | – | 6.39 | 2200 |
| CN1CCN(CCNCc2cn(-c3ccc(F)cc3F)nc2-c2cccc(N(C)C)c2)CC1 | – | – | >6.3 | – | 5.49 | > 20000 |
| CCCCCNCc1cn(-c2ccc(F)cc2F)nc1-c1ccccc1C | – | – | 1 | – | 4.74 | 17000 |
| CN1CCN(CCCNCc2cn(-c3ccc([N+](=O)[O-])cc3)nc2-c2ccc(Cl)cc2)CC1 | – | – | 28 | – | 6.89 | 3700 |
| CN1CCN(CCCNCc2cn(-c3ccc([N+](=O)[O-])cc3)nc2-c2ccc(OC(F)(F)F)cc2)CC1 | – | – | 4.6 | – | 6.47 | 1600 |
| Cc1ccccc1-c1nn(-c2ccccc2Cl)cc1CNCCN1CCN(C)CC1 | – | – | >5.3 | – | 5.42 | > 20000 |
| CCCN1CCC(CNCc2cn(-c3ccc(C(F)(F)F)cc3)nc2-c2ccc(C(F)(F)F)cc2)CC1 | – | – | 3.6 | – | 6.48 | 1200 |
| CCCN1CCC(CNCc2cn(-c3ccc([N+](=O)[O-])cc3)nc2-c2ccc(C(F)(F)F)cc2)CC1 | – | – | 15 | – | 6.82 | 2300 |

— ChEMBL document CHEMBL2439964, “Identification of a series of 1,3,4-trisubstituted pyrazoles as novel hepatitis C virus entry inhibitors” (Bioorg Med Chem Lett, 2013)
